# PRMT1 inh = inhibitors of human PRMT1; Q99873; recombinant PRMT1, activity-based probe fluorescence polarization; inhibition, % at 2.79 µM; 370,000 tested, 1.3% active; AID 652257;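 active = inhibition above about 21% made by adding two undisclosed values, limit read from the data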
# HTRA1 inh = HTRA1 (human) protease inhibition; Q92743; inhibition, % at 5.96 µM; recombinant HTRA1, FP-rhodamine activity-based probe, fluorescence polarization; 340,000 tested, 0.5% active; in the data active = inhibition above about 36%;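 note: 0% = enzyme with DMSO and 100% = wells lacking enzyme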
# mABHD4 FP = ABHD4 (mouse) inhibition, primary FP screen; purified mABHD4, FP-Rh probe fluorescence polarization; inhibition, % at 8.92 µM; 370,000 tested, 0.54% active; AID 720543;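 active = inhibition exceeding the mean over every tested compound plus 3 SD, cut at about 30% in these data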;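 note: 0% = plate median of compound wells and 100% = S159A mutant with DMSO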
# Target sequence (Q8VD66 whole entry, looked up): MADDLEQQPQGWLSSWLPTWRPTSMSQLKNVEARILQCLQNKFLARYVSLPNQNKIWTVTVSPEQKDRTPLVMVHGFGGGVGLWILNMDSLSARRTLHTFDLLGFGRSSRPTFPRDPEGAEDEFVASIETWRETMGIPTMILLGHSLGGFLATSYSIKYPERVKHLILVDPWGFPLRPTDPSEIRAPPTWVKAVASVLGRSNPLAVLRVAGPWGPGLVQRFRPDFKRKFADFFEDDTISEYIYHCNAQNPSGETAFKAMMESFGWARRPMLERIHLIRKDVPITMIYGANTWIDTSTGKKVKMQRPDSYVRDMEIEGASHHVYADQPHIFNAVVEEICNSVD
#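 Material: mouse ABHD4 enzyme, wild type; Benchmarks: S159A mutant high control, sample median low control; Buffer or medium: HEPES pH 7.0, NaCl, Pluronic buffer; Signal: fluorescence polarization; Read-out: percent inhibition of probe binding, normalized to plate controls; Timing: pre-incubation 45 min, probe exposure 60 min, at 25 °C; Dosing: 8.92 µM, single dose.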
# rCAG binder = r(CAG) repeat RNA binding | AID 651821 | 370,000 tested, 1.3% active | inhibition, % at 3 µM | TO-PRO-1 dye displacement fluorescence;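 active = inhibition above the plate cutoff, the mean of all test compounds on that plate plus 3 SD, cut at about 35% in these data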;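 note: 0% = DMSO alone and 100% = 100 µM mitoxantrone as full dye displacement; higher means more dye released from RNA so lower well fluorescence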
# LEDGF integ inh = blocks HIV-1 LEDGF/p75-dependent DNA integration | TR-FRET IN-LEDGF/p75 DNA integration, Eu/Cy5 | inhibition, % at 3.7 µM | 370,000 tested, 0.64% active | AID 743269;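 active = inhibition above the screen-wide mean plus 3 SD, cut at about 13% in these data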;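 note: signal is the Cy5 over europium emission ratio at 671 and 618 nm; 0% = plate median of compound wells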
# DAGLB inhibitor = blocks human DAGLB lipase activity; Q8NCG7; HEK293T DAGLB membrane lysate, EnzChek fluorogenic substrate; inhibition, % at 5.17 µM; 340,000 tested, 0.059% active; in the data active = inhibition above about 34%;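 note: 0% = enzyme with vehicle and 100% = wells lacking enzyme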
# PRMT1 inh conf = PRMT1 (human) inhibition, FP confirmation | shares compounds with PRMT1 inh | AID 687036 | 3,300 tested, 42% active | recombinant His-PRMT1, activity-based probe fluorescence polarization | inhibition, % at 2.79 µM;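 active = mean inhibition across replicates above the hit cutoff derived for the earlier primary screen, cut at about 22% in these data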
# * hit, by the source's call; x = no result shown. Compounds with a hit are over-represented: about 3.2% of the library has one in this group of screens.
SMILES,PRMT1 inh,HTRA1 inh,mABHD4 FP,rCAG binder,LEDGF integ inh,DAGLB inhibitor,PRMT1 inh conf
CN1/C(=C/C(=O)C2CCC2)Sc2ccccc21,63*,0,3,3,6,0,2
CN(C)CC(c1ccc(O)cc1)C1(O)CCCCC1 (configuration not stated),2,x,2,2,-1,x,x
Nc1nc2c(s1)CCc1ccccc1-2,26*,-2,16,4,-3,2,9
COc1cc(/C=N/Nc2ccccn2)ccc1O,-3,-1,3,-1,5,-2,x
O=C(Cc1cccs1)OCC(=O)c1ccco1,2,7,8,13,6,-3,x
CSCSC1=C(C#N)C(c2ccccc2Cl)C(C(C)=O)=C(C)N1 (configuration not stated),27*,-17,-2,4,9,-5,4
Fc1ccc(NC(=S)N2CCSC2c2cccs2)cc1 (configuration not stated),53*,2,-3,-1,4,-3,6
CCOC(=O)C1CCCN(C2CC(=O)N(c3ccc(C)cc3)C2=O)C1 (configuration not stated),19,-1,4,-8,-1,0,x
Cc1ccc(/C=N/NC(=O)c2cccc(S(=O)(=O)Nc3ccccc3Cl)c2)s1,3,13,-4,34,0,8,x
O=[N+]([O-])c1cc(-c2ncccn2)c([N+](=O)[O-])s1,28*,1,1,0,-3,1,37*
COc1cc(/C=C/C(=O)Nc2ccc(OC)c(S(=O)(=O)N3CCOCC3)c2)ccc1OC(F)F,3,-28,-43,9,-2,1,x
CC1=Nc2cccc3cccc(c23)N1C,0,7,9,0,-8,2,x
CC(=O)N(c1ccc2oc(=O)sc2c1)S(=O)(=O)c1ccc(C(=O)O)cc1,91*,8,20,28,-3,1,80*
FC(F)(F)c1nc2ccccc2nc1N/N=C\c1ccccc1,25*,5,7,1,0,18,0
O=[N+]([O-])c1ccc(Cl)c(C2Nc3cccc4cccc(c34)N2)c1,53*,32,28,17,2,12,26*
Cc1ccc(S(=O)(=O)n2nc(OC(=O)c3c(F)cccc3Cl)cc2N)cc1,0,13,-11,7,0,-3,x
Fc1cccc(Cc2c(-c3ccco3)nc3c(Cl)cc(C(F)(F)F)cn23)c1,38*,x,3,32,0,x,23*
CCCN(C(=O)CCCSc1nc2ccccc2[nH]1)c1c(N)n(Cc2ccccc2)c(=O)[nH]c1=O,-1,0,8,-5,1,-3,x
O=C1CC(Nc2ccc(N3CCOCC3)cc2)C(=O)N1c1ccccc1 (configuration not stated),x,14,x,x,x,3,x
Cc1ccc(/C=C2/NC(=O)N(Cc3ccccc3F)C2=O)o1,83*,5,3,14,7,2,10
COc1ccc(-c2nnn(CC(=O)N(CC(=O)NC3CCCC3)c3cccc(C)c3)n2)cc1OC,-3,0,-6,-1,4,-4,x
COc1cccc(NC(=O)c2sc3nc(N4CCOCC4)c4c(c3c2N)CCCC4)c1,32*,-32,3,13,0,0,8
CCCC(=O)Nc1cc(OC)c(NC(=S)Nc2cccc(C)c2)cc1OC,39*,4,25,3,9,3,-5
O=C(COC(=O)c1cc(Br)ccc1O)Nc1cc(S(=O)(=O)N2CCCC2)ccc1Cl,45*,-24,-22,12,-1,-3,22*
O=CN1CCN(C2CC(=O)N(c3ccc(Br)cc3)C2=O)CC1 (configuration not stated),3,-4,4,3,-1,-1,x
SMILES,PRMT1 inh,HTRA1 inh,mABHD4 FP,rCAG binder,LEDGF integ inh,DAGLB inhibitor,PRMT1 inh conf
O=C(Sc1cccc2cccnc12)c1ccc(F)cc1,27*,x,-3,2,-13,x,27*
CC(=O)N1CCN(c2cc(-c3ccco3)nc3cc(-c4ccccc4)nn23)CC1,51*,x,3,x,-1,x,8
O=C1CC(N2CCCN(C3CC(=O)N(c4ccc(F)cc4)C3=O)CC2)C(=O)N1c1ccc(F)cc1 (configuration not stated),78*,-4,-3,3,5,-1,6
CC1=C(C(=O)O)N2C(=O)[C@@H](NC(=O)[C@H](N)c3ccc(O)cc3)[C@H]2SC1,7,0,6,2,-3,4,x
O=C(Nc1ccccc1)N1CCc2scc[n+]2-c2ccccc21,56*,4,2,11,2,3,19
CCOc1ccc(NC(=S)N2CCCC2)cc1,1,2,0,-5,-1,2,x
COC(=O)c1ccc(N2C(=O)CC(Sc3n[nH]c(C)n3)C2=O)cc1 (configuration not stated),44*,-5,-3,11,3,-3,50*
CC(=O)Nc1ccc(NC(=O)CNC(=O)c2sc3ccccc3c2Cl)cc1,-1,-10,-10,8,2,2,x
O=C(Cn1c(O)c(/C=C2\C=Nc3ccccc32)sc1=O)N1CCOCC1,1,-1,6,3,1,3,x
CNC(=O)c1nnsc1S(=O)c1ccc(Cl)cc1 (configuration not stated),77*,1,4,-2,5,-5,76*
Cc1cc(C)cc(N2C(=O)C=CC2=O)c1,80*,-5,-1,6,4,-2,96*
O=C(CSc1nccc(=O)[nH]1)Nc1cccc(S(=O)(=O)N2CCOCC2)c1,45*,1,-5,6,0,-1,32*
COCc1c(C(=O)OCC(=O)c2ccc[nH]2)oc2ccccc12,1,2,-3,4,2,-3,x
CCOC(=O)C1=C(CSc2nc(-c3ccccc3)ccc2C#N)OC(N)=C(C#N)C1c1cccnc1 (configuration not stated),41*,-43,-44,8,0,-2,26*
Cc1ccc(NC(=O)c2cc3ccccc3cc2O)cc1,-2,-2,19,28,3,-1,x
Cc1cccc(NC(=S)NNc2ncc(C(F)(F)F)cc2Cl)c1,1,27,1,5,6,-2,x
